Test results taken from ChEMBL document CHEMBL4376885 (J Med Chem, 2020).

Experiments:
[1] = tested on: Human immunodeficiency virus 1; assay: Antiviral activity against HIV1 3B infected in human MT4 cells assessed as protection against virus-induced cytopathic effect incubated for 5 days by MTT assay; format: functional, organism-based; conditions: Human immunodeficiency virus 1, 3B, MT4, 120 h
[2] = tested on: Human immunodeficiency virus 1; assay: Antiviral activity against NNRTI-resistant HIV1 RES056 containing reverse transcriptase K103N+Y181C mutant infected in human MT4 cells assessed as protection against virus-induced cytopathic effect incubated for 5 days by MTT assay; format: functional, organism-based; conditions: Human immunodeficiency virus 1, RES056, MT4, 120 h
[3] = tested on: Human immunodeficiency virus 1; assay: Antiviral activity against HIV1 containing reverse transcriptase Y181C mutant infected in human MT4 cells assessed as protection against virus-induced cytopathic effect incubated for 5 days by MTT assay; format: functional, organism-based; conditions: Human immunodeficiency virus 1, MT4, 120 h
[4] = tested on: Human immunodeficiency virus 1; assay: Antiviral activity against HIV1 containing reverse transcriptase K103N mutant infected in human MT4 cells assessed as protection against virus-induced cytopathic effect incubated for 5 days by MTT assay; format: functional, organism-based; conditions: Human immunodeficiency virus 1, MT4, 120 h
[5] = tested on: Human immunodeficiency virus 1; assay: Antiviral activity against HIV1 containing reverse transcriptase L100I mutant infected in human MT4 cells assessed as protection against virus-induced cytopathic effect incubated for 5 days by MTT assay; format: functional, organism-based; conditions: Human immunodeficiency virus 1, MT4, 120 h
[6] = tested on: Human immunodeficiency virus 1; assay: Antiviral activity against HIV1 containing reverse transcriptase F227L+V106A mutant infected in human MT4 cells assessed as protection against virus-induced cytopathic effect incubated for 5 days by MTT assay; format: functional, organism-based; conditions: Human immunodeficiency virus 1, MT4, 120 h
[7] = tested on: Human immunodeficiency virus 1; assay: Antiviral activity against HIV1 containing reverse transcriptase E138K mutant infected in human MT4 cells assessed as protection against virus-induced cytopathic effect incubated for 5 days by MTT assay; format: functional, organism-based; conditions: Human immunodeficiency virus 1, MT4, 120 h
[8] = tested on: Human immunodeficiency virus 1; assay: Antiviral activity against HIV1 containing reverse transcriptase Y188L mutant infected in human MT4 cells assessed as protection against virus-induced cytopathic effect incubated for 5 days by MTT assay; format: functional, organism-based; conditions: Human immunodeficiency virus 1, MT4, 120 h
Cytochrome P450 2D6 = Cytochrome P450 2D6 (Homo sapiens, UniProt P10635); assay: Inhibition of CYP2D6 in human liver microsomes using dextromethorphan substrate in presence of NADPH incubated for 10 mins; format: ADME
Sequence of Cytochrome P450 2D6 (P10635 whole entry): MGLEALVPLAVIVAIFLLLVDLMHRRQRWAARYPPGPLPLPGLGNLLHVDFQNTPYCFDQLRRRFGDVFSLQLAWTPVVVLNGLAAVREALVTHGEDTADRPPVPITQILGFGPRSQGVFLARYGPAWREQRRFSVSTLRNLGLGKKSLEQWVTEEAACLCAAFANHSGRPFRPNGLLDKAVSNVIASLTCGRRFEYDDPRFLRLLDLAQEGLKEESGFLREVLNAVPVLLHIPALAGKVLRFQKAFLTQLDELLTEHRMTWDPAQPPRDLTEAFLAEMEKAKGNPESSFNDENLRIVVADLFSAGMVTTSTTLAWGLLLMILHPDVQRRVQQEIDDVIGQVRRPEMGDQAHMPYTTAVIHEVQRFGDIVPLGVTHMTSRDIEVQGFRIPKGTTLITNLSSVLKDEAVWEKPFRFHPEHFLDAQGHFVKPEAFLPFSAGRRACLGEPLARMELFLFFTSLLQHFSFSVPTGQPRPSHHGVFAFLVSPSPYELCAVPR

[9] = Toxicity in Kunming mouse assessed as induction of poisoning symptoms at 2000 mg/kg, po administered as single dose measured during 7 days post dose; format: organism-based; conditions: in vivo, 168 h
Method in brief: (§1)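 Kunming mice received a single oral 2000 mg/kg dose and were followed for 7 days alongside an untreated control group. Mortality, poisoning symptoms and behaviour were recorded, and relative body-weight change was tracked.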

[10] = Toxicity in Kunming mouse assessed as induction of mortality at 2000 mg/kg, po administered as single dose measured during 7 days post dose; format: organism-based; conditions: in vivo, 168 h; method in brief: as §1
[11] = Tmax in Wistar rat at 2 mg/kg, iv by LC-MS/MS analysis; format: ADME, organism-based; conditions: in vivo
Method in brief: (§2)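 Single dose, intravenous at 2 mg/kg or oral at 10 mg/kg, in Wistar rats and Kunming mice.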

[12] = Tmax in Kunming mouse at 2 mg/kg, iv by LC-MS/MS analysis; format: ADME, organism-based; conditions: in vivo; method in brief: as §2
[13] = Toxicity in Kunming mouse assessed as induction of body weight changes at 2000 mg/kg, po administered as single dose measured during 7 days post dose; format: organism-based; conditions: in vivo, 168 h; method in brief: as §1
[14] = Tmax in Wistar rat at 10 mg/kg, po by LC-MS/MS analysis; format: ADME, organism-based; conditions: in vivo; method in brief: as §2
[15] = Tmax in Kunming mouse at 10 mg/kg, po by LC-MS/MS analysis; format: ADME, organism-based; conditions: in vivo; method in brief: as §2
[16] = Toxicity in Kunming mouse assessed as induction of abnormal behaviors at 2000 mg/kg, po administered as single dose measured during 7 days post dose; format: organism-based; conditions: in vivo, 168 h; method in brief: as §1

Cc1cc(C#N)cc(C)c1Oc1nc(Nc2ccc(C#N)c(F)c2F)nc2ccsc12
EC50 [1]: 226 nM

Cc1cc(C#N)cc(C)c1Oc1nc(Nc2ccc(C#N)c(F)c2)nc2cc[nH]c12
EC50 [2]: 29.4 nM
EC50 [1]: 2.89 nM

Cc1cc(/C=C/C#N)cc(C)c1Oc1nc(Nc2ccc(C#N)cc2C(F)(F)F)nc2sccc12
EC50 [1]: 166 nM

Cc1cc(/C=C/C#N)cc(C)c1Oc1nc(Nc2ccc(C#N)cc2C(F)(F)F)nc2ccsc12
EC50 [2]: 48.4 nM
EC50 [1]: 24.5 nM

O=C1Nc2ccc(Cl)cc2[C@@](C#CC2CC2)(C(F)(F)F)O1 [EFAVIRENZ]
EC50 [2]: 186 to 260 nM
EC50 [1]: 2.31 to 2.49 nM

Cc1cc(C#N)cc(C)c1Oc1nc(Nc2ccc(C#N)cc2C(F)(F)F)nc2sccc12
EC50 [1]: 1280 nM

Cc1cc(C#N)cc(C)c1Oc1nc(Nc2ccc(C#N)c(F)c2)nc2cccc(F)c12
EC50 [2]: 182 nM
EC50 [1]: 12.3 nM

Cc1cc(/C=C/C#N)cc(C)c1Oc1nc(Nc2ccc(C#N)c(C(F)(F)F)c2)nc2sccc12
EC50 [2]: 140 nM
EC50 [1]: 35.3 nM

Cc1cc(C#N)cc(C)c1Oc1nc(Nc2ccc(C#N)cc2F)nc2ccsc12
EC50 [1]: 30.4 nM

Cc1cc(C#N)cc(C)c1Oc1nc(Nc2ccc(C#N)c(F)c2)nc2c1CSC2
EC50 [2]: 611 nM
EC50 [1]: 20.7 nM

Cc1cc(C#N)cc(C)c1Oc1nc(Nc2ccc(C#N)c(F)c2)nc2sccc12
EC50 [2]: 119 nM
EC50 [1]: 10.1 nM

Cc1cc(C#N)cc(C)c1Oc1nc(Nc2ccc(C#N)c(F)c2)nc2c1CCC2
EC50 [2]: 951 nM
EC50 [1]: 37.7 nM

Cc1cc(/C=C/C#N)cc(C)c1Oc1nc(Nc2ccc(C#N)c(F)c2)nc2sccc12
EC50 [3]: 26.3 nM
EC50 [4]: 7.36 nM
EC50 [5]: 5.55 nM
EC50 [2]: 33.4 nM
EC50 [6]: 32.8 nM
EC50 [7]: 29.7 nM
EC50 [8]: 35.7 nM
EC50 [1]: 7.64 nM

Cc1cc(C#N)cc(C)c1Oc1nc(Nc2ccc(C#N)c(F)c2)nc2c1SCC2
EC50 [2]: 107 nM
EC50 [1]: 6.31 nM

Cc1cc(C#N)cc(C)c1Oc1nc(Nc2ccc(C#N)c(C(F)(F)F)c2)nc2sccc12
EC50 [1]: 44.9 nM

Cc1cc(/C=C/C#N)cc(C)c1Oc1nc(Nc2ccc(C#N)c(F)c2F)nc2ccsc12
EC50 [2]: 1090 nM
EC50 [1]: 8.92 nM

Cc1cc(C#N)cc(C)c1Oc1nc(Nc2ccc(C#N)c(F)c2)nc2ccsc12
EC50 [2]: 50.1 nM
EC50 [1]: 6.74 nM

Cc1cc(C#N)cc(C)c1Oc1nc(Nc2ccc(C#N)c(F)c2)nc2c1COC2
EC50 [2]: 274 nM
EC50 [1]: 2.99 nM

Cc1cc(C#N)cc(C)c1Oc1nc(Nc2ccc(C#N)cc2)nc(N)c1Br [ETRAVIRINE]
EC50 [2]: 32.2 to 37.9 nM
EC50 [1]: 2.55 to 3.13 nM

Cc1cc(C#N)cc(C)c1Oc1nc(Nc2ccc(C#N)cc2F)nc2sccc12
EC50 [1]: 24 nM

Cc1cc(C#N)cc(C)c1Oc1nc(Nc2ccc(C#N)c(F)c2F)nc2sccc12
EC50 [1]: 40.3 nM

Cc1cc(/C=C/C#N)cc(C)c1Oc1nc(Nc2ccc(C#N)c(F)c2)nc2ccsc12
EC50 [3]: 8.49 nM
IC50 (Cytochrome P450 2D6): > 50000 nM
EC50 [4]: < 3.62 nM
EC50 [5]: < 3.62 nM
Activity [9]: Non-Toxic
Activity [10]: Non-Toxic
Tmax [11]: 1.98 min
Tmax [12]: 1.98 min
Activity [13]: Non-Toxic
EC50 [2]: 21.5 nM
Tmax [14]: 30 min
EC50 [6]: 9.28 nM
EC50 [7]: 9.4 nM
EC50 [8]: 8.15 nM
Tmax [15]: 60 min
Activity [16]: Non-Toxic
EC50 [1]: 8.6 nM

Cc1cc(C#N)cc(C)c1Oc1cc(Cl)nc(Nc2ccc(C#N)c(F)c2)n1
EC50 [2]: 898 nM
EC50 [1]: 48.9 nM

Cc1cc(C#N)cc(C)c1Oc1nc(Nc2ccc(C#N)c(F)c2)nc2c1CCCC2
EC50 [2]: 180 nM
EC50 [1]: 11.3 nM

Cc1cc(C#N)cc(C)c1Oc1nc(Nc2ccc(C#N)c(F)c2)nc2scnc12
EC50 [2]: 162 nM
EC50 [1]: 3.72 nM

Cc1cc(/C=C/C#N)cc(C)c1Oc1nc(Nc2ccc(C#N)c(C(F)(F)F)c2)nc2ccsc12
EC50 [1]: 146 nM

Cc1cc(C#N)cc(C)c1Oc1nc(Nc2ccc(C#N)c(C(F)(F)F)c2)nc2ccsc12
EC50 [1]: 29.2 nM

Cc1cc(C#N)cc(C)c1Oc1nc(Nc2ccc(C#N)c(F)c2)nc2ccccc12
EC50 [2]: 148 nM
EC50 [1]: 8.07 nM

Cc1cc(C#N)cc(C)c1Oc1nc(Nc2ccc(C#N)c(F)c2)nc2ncsc12
EC50 [2]: 131 nM
EC50 [1]: 3 nM

Cc1cc(C#N)cc(C)c1Oc1ccnc(Nc2ccc(C#N)c(F)c2)n1
EC50 [2]: 388 nM
EC50 [1]: 6.33 nM

Cc1cc(/C=C/C#N)cc(C)c1Oc1nc(Nc2ccc(C#N)c(F)c2F)nc2sccc12
EC50 [2]: 2350 nM
EC50 [1]: 18.6 nM

Cc1cc(/C=C/C#N)cc(C)c1Oc1nc(Nc2ccc(C#N)cc2F)nc2ccsc12
EC50 [2]: 561 nM
EC50 [1]: 6.34 nM

Cc1cc(C#N)cc(C)c1Oc1nc(Nc2ccc(C#N)cc2C(F)(F)F)nc2ccsc12
EC50 [1]: 896 nM

Cc1cc(/C=C/C#N)cc(C)c1Oc1nc(Nc2ccc(C#N)cc2F)nc2sccc12
EC50 [2]: 473 nM
EC50 [1]: 7.13 nM
